Experiments:
Staphylococcus aureus [1] = experiment: Antibacterial activity against Staphylococcus aureus ATCC 6538 after 18 hrs; type: functional; conditions: ATCC 6538, 18 h
How it was run: (§1)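 Broth microdilution in Nutrient Broth No. 2; stocks in ethanol diluted to 0.01–128 µg/ml (triclosan) or 0.25–256 µg/ml (glycosides). Overnight 37 °C NB2 cultures diluted 1 in 10^4 in saline and added to the dilutions. Incubation at 37 °C with agitation, OD read every 15 min; MIC is the lowest concentration preventing any OD rise after 18 h.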

Staphylococcus aureus [2] = experiment: Antibacterial activity against Staphylococcus aureus ATCC 6538P after 18 hrs; type: functional; how it was run: as §1
Staphylococcus aureus [3] = experiment: Antibacterial activity against Staphylococcus aureus ATCC 9144 after 18 hrs; type: functional; conditions: ATCC 9144, 18 h; how it was run: as §1
Staphylococcus aureus [4] = experiment: Antibacterial activity against Staphylococcus aureus ATCC 25923 after 18 hrs; type: functional; conditions: ATCC 25923, 18 h; how it was run: as §1
Staphylococcus aureus [5] = experiment: Antibacterial activity against Staphylococcus aureus ATCC 29213 after 18 hrs; type: functional; conditions: ATCC 29213, 18 h; how it was run: as §1
Staphylococcus aureus [6] = experiment: Antibacterial activity against Staphylococcus aureus NCTC 13758 after 18 hrs; type: functional; conditions: NCTC 13758, 18 h; how it was run: as §1
Staphylococcus aureus [7] = experiment: Antibacterial activity against Staphylococcus aureus OCC 104 after 18 hrs; type: functional; conditions: OCC 104, 18 h; how it was run: as §1
Staphylococcus aureus [8] = experiment: Antibacterial activity against Staphylococcus aureus OCC 106 after 18 hrs; type: functional; conditions: OCC 106, 18 h; how it was run: as §1
[9] = system: Staphylococcus epidermidis; experiment: Antibacterial activity against Staphylococcus epidermidis 155 after 18 hrs; type: functional; conditions: Staphylococcus epidermidis, 155, 18 h; how it was run: as §1
[10] = system: Staphylococcus epidermidis; experiment: Antibacterial activity against Staphylococcus epidermidis ATCC 12228 after 18 hrs; type: functional; conditions: ATCC 12228, 18 h; how it was run: as §1
[11] = system: Staphylococcus epidermidis; experiment: Antibacterial activity against Staphylococcus epidermidis ATCC 14990 after 18 hrs; type: functional; conditions: ATCC 14990, 18 h; how it was run: as §1
[12] = system: Staphylococcus haemolyticus; experiment: Antibacterial activity against Staphylococcus haemolyticus OCC 2223 after 18 hrs; type: functional; conditions: OCC 2223, 18 h
How it was run: (§2)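 Broth microdilution in Nutrient Broth No. 2. Ethanol stocks were diluted in broth to 0.01–128 µg/ml for triclosan and 0.25–256 µg/ml for glycosides. Overnight 37°C NB2 cultures were diluted 1 in 10^4 in saline and added to the wells. Plates were incubated at 37°C with OD read every 15 min after agitation. MIC was the lowest concentration giving no OD increase at 18 h.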

[13] = system: Staphylococcus saprophyticus; experiment: Antibacterial activity against Staphylococcus saprophyticus ATCC 15305 after 18 hrs; type: functional; conditions: ATCC 15305, 18 h; how it was run: as §2
Streptococcus agalactiae = experiment: Antibacterial activity against Streptococcus agalactiae OCC 182 after 18 hrs; type: functional; conditions: OCC 182, 18 h; how it was run: as §2
Streptococcus pneumoniae [14] = experiment: Antibacterial activity against Streptococcus pneumoniae 6305 after 18 hrs; type: functional; conditions: Streptococcus pneumoniae, 6305, 18 h; how it was run: as §2
Streptococcus pneumoniae [15] = experiment: Antibacterial activity against Streptococcus pneumoniae ATCC 49619 after 18 hrs; type: functional; conditions: ATCC 49619, 18 h; how it was run: as §2
Streptococcus pyogenes = experiment: Antibacterial activity against Streptococcus pyogenes ATCC 19615 after 18 hrs; type: functional; conditions: ATCC 19615, 18 h; how it was run: as §2
Streptococcus viridans = experiment: Antibacterial activity against Streptococcus viridans OCC 234 after 18 hrs; type: functional; conditions: OCC 234, 18 h; how it was run: as §2
[16] = system: Salmonella enterica subsp. enterica serovar Abony; experiment: Antibacterial activity against Salmonella enterica subspecies enterica serotype Abony NCTC 6017 after 18 hrs; type: functional; conditions: NCTC 6017, 18 h; how it was run: as §1
[17] = Antibacterial activity against Salmonella enterica subspecies enterica serotype Arizonae OCC 706 after 18 hrs; type: functional, Salmonella enterica subsp. enterica serovar Arizonae; conditions: OCC 706, 18 h; how it was run: as §1
[18] = Antibacterial activity against Salmonella enterica subspecies enterica serotype Dublin OCC 627 after 18 hrs; type: functional, Salmonella enterica subsp. enterica serovar Dublin; conditions: OCC 627, 18 h; how it was run: as §1
Salmonella enteritidis = experiment: Antibacterial activity against Salmonella enterica subspecies enterica serotype Enteritidis 13076 after 18 hrs; type: functional, Salmonella enterica subsp. enterica serovar Enteritidis; conditions: Salmonella enterica, 13076, 18 h; how it was run: as §1
[19] = Antibacterial activity against Salmonella enterica subspecies enterica serotype Indiana OCC 597 after 18 hrs; type: functional, Salmonella enterica subsp. enterica serovar Indiana; conditions: OCC 597, 18 h; how it was run: as §1
[20] = Antibacterial activity against Salmonella enterica subspecies enterica serotype Infantis OCC 2133 after 18 hrs; type: functional, Salmonella enterica subsp. enterica serovar Infantis; conditions: OCC 2133, 18 h; how it was run: as §1
[21] = Antibacterial activity against Salmonella enterica subspecies enterica serotype Nottingham NCTC 7832 after 18 hrs; type: functional, Salmonella enterica subsp. enterica serovar Nottingham; conditions: NCTC 7832, 18 h; how it was run: as §1
[22] = Antibacterial activity against Salmonella enterica subspecies enterica serotype Poona NCTC 4840 after 18 hrs; type: functional, Salmonella enterica subsp. enterica serovar Poona; conditions: NCTC 4840, 18 h; how it was run: as §1
[23] = Antibacterial activity against Salmonella enterica subspecies enterica serotype Pullorum OCC 273 after 18 hrs; type: functional, Salmonella enterica subsp. enterica serovar Pullorum; conditions: OCC 273, 18 h; how it was run: as §1
Salmonella typhimurium = experiment: Antibacterial activity against Salmonella enterica subspecies enterica serotype typhimurium ATCC 14028 after 18 hrs; type: functional, Salmonella enterica subsp. enterica serovar Typhimurium; conditions: ATCC 14028, 18 h; how it was run: as §1
[24] = Antibacterial activity against Salmonella enterica subspecies enterica serotype Virchow NCTC 5742 after 18 hrs; type: functional, Salmonella enterica subsp. enterica serovar Virchow; conditions: NCTC 5742, 18 h; how it was run: as §1

Measured: MIC

Oc1cc(Cl)ccc1Oc1ccc(Cl)cc1Cl [TRICLOSAN]
4 µg/mL: Streptococcus agalactiae | Streptococcus viridans
1 µg/mL: Streptococcus pneumoniae [14] | Streptococcus pneumoniae [15] | Streptococcus pyogenes
0.5 to 1 µg/mL: [16] | [17] | [18] | Salmonella enteritidis | [19] | [20] | [21] | [22] | [23] | Salmonella typhimurium | [24]
0.01 µg/mL: all other assays above

From ChEMBL document CHEMBL4325893, “Synthesis and antibacterial profiles of targeted triclosan derivatives” (2019)
